High-throughput results from PubChem.
Hits are enriched below; roughly 2.3% of the tested compounds scored in any of these assays.
TRPC4 act = TRPC4 (mouse) channel activation. HEK293 TRPC4beta/mu-opioid, Fluo4 calcium fluorescence; stronger effect = higher value. B-score at 10 µM. actives 0.49% (n = 310,000);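 active means B-score above 5 SD of library B-scores, and initial fluorescence ratio not above library mean plus 5 SD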;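 further: positive B-score marks a calcium rise read as TRPC4 activation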
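Test system: HEK293 cells stably co-expressing mouse TRPC4beta and mu-opioid receptor | Schedule: Fluo4 dye loading 45 min at room temperature, 110 s recording | Measured by: Kinetic Fluo4 calcium fluorescence, 5 s baseline at 1 Hz | Evaluation: B score of integrated ratio | Controls: Buffer (low) and maximal DAMGO (high)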
TRPC4 block = TRPC4 (mouse) channel inhibition; actives 0.39% (n = 300,000); Q9QUQ5; HEK293 TRPC4beta/mu-opioid, DAMGO-evoked Fluo4 calcium flux; stronger effect = lower value; B-score at 10 µM;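 active means B-score over 3 SD under the library average, no early fluorescence shift, positive overall ratio signal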
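Signal: kinetic Fluo4 fluorescence imaging of calcium influx. Material: stable TRPC4beta/mu-opioid receptor HEK293 cells. Probe or stimulus: DAMGO in two steps, submaximal then maximal.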
TRPC4 potent = allosterically enhances the mouse TRPC4 cation channel; Q9QUQ5; HEK293 TRPC4beta/mu-opioid, DAMGO EC20, Fluo-4 Ca2+ flux; stronger effect = higher value; B-score at 10 µM; actives 0.42% (n = 310,000); AID 2227;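 active means B-score of calcium response area above 5 SD of library B-scores, with initial fluorescence ratio within 5 SD of library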;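 further: B-score of integrated fluorescence ratio over time as area under calcium response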
TRPC6 activator = mouse TRPC6 channel activation. Q61143. HEK293-TRPC6 membrane potential dye fluorescence; stronger effect = higher value. B-score at 10 µM. actives 0.13% (n = 310,000);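 active means B-score of the integrated fluorescence ratio above library mean plus 3 SD, and starting fluorescence ratio within library mean plus 5 SD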;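 further: higher score means more depolarization so channel activation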
TRPC6 inhibitor = mouse TRPC6 channel inhibition | B-score at 10 µM | AID 2553 | HEK293-TRPC6, membrane potential dye, ACh-evoked depolarization; stronger effect = lower value | actives 1.1% (n = 310,000);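 active means B-score under library mean minus 3 SD, initial fluorescence not abnormally high, positive integrated signal ratio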;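 further: B-score derived from integrated fluorescence ratio over the kinetic read; more negative B-score means stronger inhibition of depolarization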
HEK293 MPD ctr = counter-screen for TRPC6 modulators: effect in parental HEK293 cells. shares compounds with TRPC6 inhibitor. membrane potential dye fluorescence. membrane potential signal change, % at 10 µM. actives 51% (n = 2,400). AID 488924;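 active means membrane potential signal moves up or down beyond 5 SD from buffer-only wells, on both duplicate plates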
HEK293 MPD ctr 2 = second counter-screen for TRPC6 modulators: effect in parental HEK293 cells. shares compounds with TRPC6 inhibitor. membrane potential dye fluorescence; after compound, maximal acetylcholine stimulation. inhibition, % at 10 µM. actives 14% (n = 2,400);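 active means membrane potential signal drops by more than 5 SD from the mean control signal, in both duplicate plates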;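 further: plate controls were acetylcholine ECmax control wells for no effect and buffer only wells for full effect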
TRPC4 ctr mod = tests whether TRPC6 modulators also affect mouse TRPC4; HEK293 TRPC4/mu-opioid, membrane potential fluorescence; percent change from control (negative = decrease, positive = increase), % at 10 µM; actives 69% (n = 2,400); shares compounds with TRPC6 inhibitor;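 active means membrane potential signal moved up or down beyond 5 SD of buffer control wells, in both duplicate plates, actives on both sides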;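 further: plate controls were assay buffer wells for no effect and DAMGO maximal-effect wells for full effect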
TRPC4/MOR inh 2 = second selectivity test of TRPC6 modulators against mouse TRPC4; HEK293 TRPC4/mu-opioid, membrane potential dye fluorescence; stimulated with maximal-effect DAMGO; actives 55% (n = 2,400); AID 488928; inhibition, % at 10 µM; shares compounds with TRPC6 inhibitor;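 active means drop in membrane potential signal beyond 5 SD of the control wells in both duplicate plates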;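 further: TRPC4 counter screen for TRPC6 hits run under conditions tuned for TRPC6 not TRPC4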
TRPC6 block conf = mouse TRPC6 inhibitor confirmation. actives 43% (n = 3,300). inhibition, % at 10 µM. HEK293-TRPC6, membrane potential dye, ACh-evoked depolarization. shares compounds with TRPC6 inhibitor;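 active means fluorescence ratio falls more than 5 SD below the full-stimulation control mean, in both duplicate runs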;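 further: integrated fluorescence ratio of peak minus minimum over baseline after agonist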
TRPC6 act conf = mouse TRPC6 activator confirmation | actives 11% (n = 2,800) | activation, % at 10 µM | HEK293-TRPC6 membrane potential dye fluorescence, FDSS | AID 488961 | shares compounds with TRPC6 inhibitor;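 active means ratio signal rise beyond 5 SD above unstimulated control wells' mean, seen in both duplicate runs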;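 further: plate controls were buffer EC0 wells for no effect and acetylcholine ECmax response for full effect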
Starred values were filed as active, the others as inactive.

Results for c1ccc2nc3c(nc2c1)c1ccccc1n3CCN1CCOCC1 ?
TRPC4 act: inactive; TRPC4 block: inactive; TRPC4 potent: inactive; TRPC6 activator: inactive; TRPC6 inhibitor: -5.1*; HEK293 MPD ctr: inactive; HEK293 MPD ctr 2: inactive; TRPC4 ctr mod: -8.5%*; TRPC4/MOR inh 2: 34%*; TRPC6 block conf: inactive; TRPC6 act conf: inactive

What do the screens show for `CC(=O)Oc1cc2oc(=O)cc(C)c2cc1Cl`?
TRPC4 act: inactive; TRPC4 block: inactive; TRPC4 potent: inactive; TRPC6 activator: inactive; TRPC6 inhibitor: inactive

How did O=[N+]([O-])c1cccc(-c2c[n+]3c(n2-c2ccccc2)SCC3)c1 do in these assays?
TRPC4 act: inactive; TRPC4 block: inactive; TRPC4 potent: inactive; TRPC6 activator: inactive; TRPC6 inhibitor: -5.2*; HEK293 MPD ctr: inactive; HEK293 MPD ctr 2: inactive; TRPC4 ctr mod: inactive; TRPC4/MOR inh 2: 34%*; TRPC6 block conf: 47%*; TRPC6 act conf: inactive

What do the screens show for `COc1ccc(C2C3=C(CC(C)(C)CC3=O)Oc3ncn(Cc4ccco4)c(=N)c32)cc1` (stereo not given)?
TRPC4 act: inactive; TRPC4 block: inactive; TRPC4 potent: inactive; TRPC6 activator: inactive; TRPC6 inhibitor: -6*; HEK293 MPD ctr: 110%*; HEK293 MPD ctr 2: inactive; TRPC4 ctr mod: inactive; TRPC4/MOR inh 2: 44%*; TRPC6 block conf: inactive

What do the screens show for `CCN(CC)C(=O)c1csc(Nc2ccc(C)cc2)n1`?
TRPC4 act: inactive; TRPC4 block: inactive; TRPC4 potent: inactive; TRPC6 activator: inactive; TRPC6 inhibitor: -5.8*; HEK293 MPD ctr: inactive; HEK293 MPD ctr 2: inactive; TRPC4 ctr mod: inactive; TRPC4/MOR inh 2: inactive; TRPC6 block conf: inactive; TRPC6 act conf: inactive

Results for Cc1cc(=O)oc2c(C)c(OCC(=O)NCCCN3CCCC3=O)ccc12 ?
TRPC4 act: inactive; TRPC4 block: inactive; TRPC4 potent: inactive; TRPC6 activator: inactive; TRPC6 inhibitor: -5.2*; HEK293 MPD ctr: -192%*; HEK293 MPD ctr 2: inactive; TRPC4 ctr mod: -28%*; TRPC4/MOR inh 2: inactive; TRPC6 block conf: inactive; TRPC6 act conf: inactive

What do the screens show for `CCOc1ccc(Br)cc1/C=N/O`?
TRPC4 act: inactive; TRPC4 block: -6*; TRPC4 potent: inactive; TRPC6 activator: 16*; TRPC6 inhibitor: -5.9*; HEK293 MPD ctr: 124%*; HEK293 MPD ctr 2: inactive; TRPC4 ctr mod: 22%*; TRPC4/MOR inh 2: inactive; TRPC6 block conf: 58%*; TRPC6 act conf: 132%*

How did CCCc1cc(=O)[nH]c(SCC(=O)N2CCOCC2)n1 do in these assays?
TRPC4 act: inactive; TRPC4 block: inactive; TRPC4 potent: inactive; TRPC6 activator: inactive; TRPC6 inhibitor: inactive

What do the screens show for `CC(=O)N(Cc1c(C)nn(-c2ccccc2)c1Cl)c1ccc(Cl)cc1`?
TRPC4 act: inactive; TRPC4 block: inactive; TRPC4 potent: inactive; TRPC6 activator: inactive; TRPC6 inhibitor: inactive

Results for Cc1ccc2c(C)c(C(=O)N3CCN(c4cnccn4)CC3)oc2c1C ?
TRPC4 act: inactive; TRPC4 block: inactive; TRPC4 potent: inactive; TRPC6 activator: inactive; TRPC6 inhibitor: inactive
